In brackets after ≈: the same amount, converted by molar mass.
Tests used:
Type in all cases: functional
[1] = test system: Streptococcus agalactiae; assay: Antibacterial activity against Streptococcus agalactiae by CLSI M100-S17 method
[2] = test system: Streptococcus pneumoniae; assay: Antibacterial activity against Streptococcus pneumoniae assessed as resistant isolates by CLSI M100-S17 method
How it was run: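 Clinical isolates were tested by CLSI broth microdilution in frozen, in-house-prepared 96-well panels of the test agent and comparator agents. MICs were read and classed as susceptible, intermediate or resistant using CLSI M100-S17 breakpoints. The value is the share of isolates in each category.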

[3] = test system: Streptococcus pneumoniae; assay: Antibacterial activity against Streptococcus pneumoniae by CLSI M100-S17 method
[4] = test system: Streptococcus agalactiae; assay: Antibacterial activity against Streptococcus agalactiae assessed as susceptible isolates by CLSI M100-S17 method
How it was run: (§1)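 CLSI broth microdilution on clinical isolates, using frozen in-house-prepared panels of test and comparator agents. MICs were read after 20 to 24 h incubation at 35°C in ambient air. Susceptible/intermediate categories were assigned by CLSI M100-S17 guidelines.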

[5] = test system: Moraxella catarrhalis; assay: Antibacterial activity against Moraxella catarrhalis by CLSI M100-S17 method
[6] = test system: Streptococcus pneumoniae; assay: Antibacterial activity against Streptococcus pneumoniae assessed as intermediate isolates by CLSI M100-S17 method; how it was run: as §1
[7] = test system: Streptococcus pyogenes; assay: Antibacterial activity against Streptococcus pyogenes assessed as susceptible isolates by CLSI M100-S17 method; how it was run: as §1
[8] = test system: Streptococcus pyogenes; assay: Antibacterial activity against Streptococcus pyogenes by CLSI M100-S17 method
[9] = test system: Streptococcus pneumoniae; assay: Antibacterial activity against Streptococcus pneumoniae assessed as susceptible isolates by CLSI M100-S17 method; how it was run: as §1
[10] = test system: Staphylococcus epidermidis; assay: Antibacterial activity against methicillin-resistant Staphylococcus epidermidis assessed as resistant isolates by CLSI M100-S17 method
[11] = test system: Staphylococcus epidermidis; assay: Antibacterial activity against methicillin-susceptible Staphylococcus epidermidis by CLSI M100-S17 method
[12] = test system: Enterococcus faecalis; assay: Antibacterial activity against Enterococcus faecalis by CLSI M100-S17 method
[13] = test system: Staphylococcus aureus; assay: Antibacterial activity against methicillin-susceptible Staphylococcus aureus assessed as resistant isolates by CLSI M100-S17 method
[14] = test system: Staphylococcus aureus; assay: Antibacterial activity against methicillin-resistant Staphylococcus aureus by CLSI M100-S17 method
[15] = test system: Staphylococcus epidermidis; assay: Antibacterial activity against methicillin-resistant Staphylococcus epidermidis assessed as susceptible isolates by CLSI M100-S17 method
[16] = test system: Enterococcus faecium; assay: Antibacterial activity against Enterococcus faecium by CLSI M100-S17 method
[17] = test system: Staphylococcus aureus; assay: Antibacterial activity against methicillin-susceptible Staphylococcus aureus assessed as susceptible isolates by CLSI M100-S17 method
[18] = test system: Staphylococcus epidermidis; assay: Antibacterial activity against methicillin-resistant Staphylococcus epidermidis by CLSI M100-S17 method
[19] = test system: Staphylococcus aureus; assay: Antibacterial activity against methicillin-resistant Staphylococcus aureus assessed as susceptible isolates by CLSI M100-S17 method
[20] = test system: Enterococcus faecalis; assay: Antibacterial activity against Enterococcus faecalis assessed as resistant isolates by CLSI M100-S17 method
[21] = test system: Staphylococcus epidermidis; assay: Antibacterial activity against methicillin-susceptible Staphylococcus epidermidis assessed as susceptible isolates by CLSI M100-S17 method
[22] = test system: Enterococcus faecium; assay: Antibacterial activity against Enterococcus faecium assessed as susceptible isolates by CLSI M100-S17 method
[23] = test system: Staphylococcus epidermidis; assay: Antibacterial activity against methicillin-susceptible Staphylococcus epidermidis assessed as intermediate isolates by CLSI M100-S17 method
[24] = test system: Enterococcus faecalis; assay: Antibacterial activity against Enterococcus faecalis assessed as susceptible isolates by CLSI M100-S17 method
[25] = test system: Staphylococcus aureus; assay: Antibacterial activity against methicillin-susceptible Staphylococcus aureus by CLSI M100-S17 method
[26] = test system: Staphylococcus aureus; assay: Antibacterial activity against methicillin-susceptible Staphylococcus aureus assessed as intermediate isolates by CLSI M100-S17 method
[27] = test system: Staphylococcus aureus; assay: Antibacterial activity against methicillin-resistant Staphylococcus aureus assessed as intermediate isolates by CLSI M100-S17 method
[28] = test system: Staphylococcus aureus; assay: Antibacterial activity against methicillin-resistant Staphylococcus aureus assessed as resistant isolates by CLSI M100-S17 method
[29] = test system: Staphylococcus epidermidis; assay: Antibacterial activity against methicillin-resistant Staphylococcus epidermidis assessed as intermediate isolates by CLSI M100-S17 method
[30] = test system: Enterococcus faecalis; assay: Antibacterial activity against Enterococcus faecalis assessed as intermediate isolates by CLSI M100-S17 method
[31] = test system: Staphylococcus epidermidis; assay: Antibacterial activity against methicillin-susceptible Staphylococcus epidermidis assessed as resistant isolates by CLSI M100-S17 method
[32] = test system: Enterococcus faecium; assay: Antibacterial activity against Enterococcus faecium assessed as intermediate isolates by CLSI M100-S17 method
[33] = test system: Klebsiella oxytoca; assay: Antibacterial activity against Klebsiella oxytoca assessed as susceptible isolates by CLSI M100-S17 method
[34] = test system: Enterobacter cloacae; assay: Antibacterial activity against Enterobacter cloacae assessed as intermediate isolates by CLSI M100-S17 method
[35] = test system: Pseudomonas aeruginosa; assay: Antibacterial activity against Pseudomonas aeruginosa assessed as susceptible isolates by CLSI M100-S17 method
[36] = test system: Acinetobacter baumannii; assay: Antibacterial activity against Acinetobacter baumannii assessed as resistant isolates by CLSI M100-S17 method
[37] = test system: Klebsiella pneumoniae; assay: Antibacterial activity against Klebsiella pneumoniae assessed as intermediate isolates by CLSI M100-S17 method
[38] = test system: Proteus mirabilis; assay: Antibacterial activity against Proteus mirabilis assessed as resistant isolates by CLSI M100-S17 method
[39] = test system: Acinetobacter baumannii; assay: Antibacterial activity against Acinetobacter baumannii assessed as susceptible isolates by CLSI M100-S17 method
[40] = test system: Pseudomonas aeruginosa; assay: Antibacterial activity against Pseudomonas aeruginosa by CLSI M100-S17 method
[41] = test system: Klebsiella oxytoca; assay: Antibacterial activity against Klebsiella oxytoca assessed as resistant isolates by CLSI M100-S17 method
[42] = test system: Serratia marcescens; assay: Antibacterial activity against Serratia marcescens by CLSI M100-S17 method
[43] = test system: Escherichia coli; assay: Antibacterial activity against Escherichia coli by CLSI M100-S17 method
[44] = test system: Escherichia coli; assay: Antibacterial activity against Escherichia coli assessed as resistant isolates by CLSI M100-S17 method
[45] = test system: Pseudomonas aeruginosa; assay: Antibacterial activity against Pseudomonas aeruginosa assessed as resistant isolates by CLSI M100-S17 method
[46] = test system: Klebsiella pneumoniae; assay: Antibacterial activity against Klebsiella pneumoniae assessed as resistant isolates by CLSI M100-S17 method
[47] = test system: Klebsiella oxytoca; assay: Antibacterial activity against Klebsiella oxytoca assessed as intermediate isolates by CLSI M100-S17 method
[48] = test system: Escherichia coli; assay: Antibacterial activity against Escherichia coli assessed as intermediate isolates by CLSI M100-S17 method
[49] = test system: Serratia marcescens; assay: Antibacterial activity against Serratia marcescens assessed as intermediate isolates by CLSI M100-S17 method
[50] = test system: Enterobacter cloacae; assay: Antibacterial activity against Enterobacter cloacae assessed as susceptible isolates by CLSI M100-S17 method
[51] = test system: Acinetobacter baumannii; assay: Antibacterial activity against Acinetobacter baumannii by CLSI M100-S17 method
[52] = test system: Pseudomonas aeruginosa; assay: Antibacterial activity against Pseudomonas aeruginosa assessed as intermediate isolates by CLSI M100-S17 method
[53] = test system: Klebsiella pneumoniae; assay: Antibacterial activity against Klebsiella pneumoniae assessed as susceptible isolates by CLSI M100-S17 method
[54] = test system: Stenotrophomonas maltophilia; assay: Antibacterial activity against Stenotrophomonas maltophilia by CLSI M100-S17 method
[55] = test system: Proteus mirabilis; assay: Antibacterial activity against Proteus mirabilis assessed as susceptible isolates by CLSI M100-S17 method
[56] = test system: Serratia marcescens; assay: Antibacterial activity against Serratia marcescens assessed as resistant isolates by CLSI M100-S17 method
[57] = test system: Enterobacter cloacae; assay: Antibacterial activity against Enterobacter cloacae assessed as resistant isolates by CLSI M100-S17 method
[58] = test system: Enterobacter cloacae; assay: Antibacterial activity against Enterobacter cloacae by CLSI M100-S17 method
[59] = test system: Proteus mirabilis; assay: Antibacterial activity against Proteus mirabilis assessed as intermediate isolates by CLSI M100-S17 method
[60] = test system: Escherichia coli; assay: Antibacterial activity against Escherichia coli assessed as susceptible isolates by CLSI M100-S17 method
[61] = test system: Acinetobacter baumannii; assay: Antibacterial activity against Acinetobacter baumannii assessed as intermediate isolates by CLSI M100-S17 method
[62] = test system: Proteus mirabilis; assay: Antibacterial activity against Proteus mirabilis by CLSI M100-S17 method

## CC1(C)S[C@@H]2[C@H](NC(=O)Cc3ccccc3)C(=O)N2[C@H]1C(=O)O [PENICILLIN G]
[1]
  MIC50: 0.06 µg/mL (≈ 0.179 µM)
  MIC90: 0.25 µg/mL (≈ 0.748 µM)
[2]
  Activity: 5%
[3]
  MIC50: 0.06 µg/mL (≈ 0.179 µM)
  MIC90: 0.25 µg/mL (≈ 0.748 µM)
[4]
  Activity: 100%
[5]
  MIC50: > 8 µg/mL
  MIC90: > 8 µg/mL
[6]
  Activity: 15.7%
[7]
  Activity: 100%
[8]
  MIC: ≤ 0.03 µg/mL
  MIC50: ≤ 0.03 µg/mL
  MIC90: ≤ 0.03 µg/mL
[9]
  Activity: 79.3%

## CN[C@H](CC(C)C)C(=O)N[C@H]1C(=O)N[C@@H](CC(N)=O)C(=O)N[C@H]2C(=O)N[C@H]3C(=O)N[C@H](C(=O)N[C@H](C(=O)O)c4cc(O)cc(O)c4-c4cc3ccc4O)[C@H](O)c3ccc(c(Cl)c3)Oc3cc2cc(c3O[C@@H]2O[C@H](CO)[C@@H](O)[C@H](O)[C@H]2O[C@H]2C[C@](C)(N)[C@H](O)[C@H](C)O2)Oc2ccc(cc2Cl)[C@H]1O [VANCOMYCIN]
[10]
  Activity: 0%
[1]
  MIC50: ≤ 0.25 µg/mL
  MIC90: 0.25 µg/mL (≈ 0.173 µM)
[11]
  MIC90: 2 µg/mL (≈ 1.38 µM)
[12]
  MIC50: 1 µg/mL (≈ 0.69 µM)
  MIC90: 2 µg/mL (≈ 1.38 µM)
[13]
  Activity: 0%
[14]
  MIC50: 1 µg/mL (≈ 0.69 µM)
  MIC90: 1 µg/mL (≈ 0.69 µM)
[3]
  MIC50: ≤ 0.25 µg/mL
  MIC90: 0.25 µg/mL (≈ 0.173 µM)
[15]
  Activity: 100%
[16]
  MIC50: 0.5 µg/mL (≈ 0.345 µM)
  MIC90: > 32 µg/mL
[17]
  Activity: 100%
[18]
  MIC90: 2 µg/mL (≈ 1.38 µM)
[19]
  Activity: 100%
[20]
  Activity: 0%
[21]
  Activity: 100%
[7]
  Activity: 100%
[22]
  Activity: 87.9%
[8]
  MIC50: 0.5 µg/mL (≈ 0.345 µM)
  MIC90: 0.5 µg/mL (≈ 0.345 µM)
[23]
  Activity: 0%
[24]
  Activity: 100%
[25]
  MIC50: 1 µg/mL (≈ 0.69 µM)
  MIC90: 1 µg/mL (≈ 0.69 µM)
[26]
  Activity: 0%
[27]
  Activity: 0%
[28]
  Activity: 0%
[29]
  Activity: 0%
[30]
  Activity: 0%
[31]
  Activity: 0%
[32]
  Activity: 0%
[9]
  Activity: 100%

## GENTAMICIN
[10]
  Activity: 55%
[33]
  Activity: 97%
[34]
  Activity: 0%
[35]
  Activity: 60.1%
[36]
  Activity: 8%
[11]
  MIC90: > 32 µg/mL
[37]
  Activity: 0.4%
[38]
  Activity: 3.4%
[13]
  Activity: 3.2%
[39]
  Activity: 92%
[14]
  MIC90: > 32 µg/mL
[40]
  MIC50: 4 µg/mL
  MIC90: > 32 µg/mL
[15]
  Activity: 30%
[41]
  Activity: 1%
[42]
  MIC90: 1 µg/mL
[43]
  MIC90: 16 µg/mL
[17]
  Activity: 96.7%
[44]
  Activity: 10.6%
[18]
  MIC50: 16 µg/mL
  MIC90: > 32 µg/mL
[19]
  Activity: 86.8%
[21]
  Activity: 58.3%
[45]
  Activity: 20.9%
[46]
  Activity: 2.9%
[47]
  Activity: 2%
[48]
  Activity: 0.5%
[49]
  Activity: 3.7%
[50]
  Activity: 96.4%
[51]
  MIC90: 1 µg/mL
[23]
  Activity: 10.2%
[25]
  MIC90: 1 µg/mL
[52]
  Activity: 19%
[53]
  Activity: 96.7%
[54]
  MIC50: 32 µg/mL
  MIC90: > 32 µg/mL
[55]
  Activity: 95.8%
[56]
  Activity: 4.7%
[26]
  Activity: 0.1%
[27]
  Activity: 0%
[28]
  Activity: 13.2%
[57]
  Activity: 3.6%
[58]
  MIC90: 1 µg/mL
[59]
  Activity: 0.8%
[29]
  Activity: 15%
[31]
  Activity: 31.5%
[60]
  Activity: 88.9%
[61]
  Activity: 0%
[62]
  MIC50: 1 µg/mL
  MIC90: 2 µg/mL

From ChEMBL document CHEMBL1649552 (2009)
